# ChEMBL document CHEMBL4364254 (J Med Chem, 2019)
# Columns and labels:
# [1] = molecular target: Cannabinoid receptor 1 (Homo sapiens, UniProt P21554); experiment: Displacement of [3H]CP55940 from human CB1 receptor expressed in HEK293 cell membranes
# Outline: (§1)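 Competition binding against [3H]CP55940 in membranes from HEK cells overexpressing human CB1 or CB2. Ki values are derived from displacement, and the same membrane format is used for both receptors. Values are averages of three to six independent measurements.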
# [2] = molecular target: Cannabinoid receptor 2 (Homo sapiens, UniProt P34972); experiment: Displacement of [3H]CP55940 from human CB2 receptor expressed in HEK293 cell membranes; outline: as §1
# [3] = organism: Homo sapiens; experiment: Selectivity ratio of Ki for displacement of [3H]CP55940 from human CB2 receptor expressed in HEK293 cell membranes to Ki for displacement of [3H]CP55940 from human CB1 receptor expressed in HEK293 cell membranes
# Outline: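 Competitive displacement of [3H]CP55940 from membranes of HEK cells overexpressing human CB1 or human CB2. A Ki was determined at each receptor, and selectivity was expressed as Ki(CB2)/Ki(CB1). Ki values are means of three to six independent measurements.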
# [4] = Half life in Sprague-Dawley rat plasma at 1 mg/kg, po by LC-MS/MS analysis; type: ADME, organism-based
# [5] = Cmax in C57BL6 mouse plasma at 0.3 mg/kg, po measured at 1 hr post dose by LC-MS/MS analysis; type: ADME, organism-based; set-up: dose 0.3 mg/kg, route oral
# Outline: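 Female C57BL6 mice, 8 weeks old, received a single oral dose of 0.3 mg/kg in 1% NMP/0.3% Tween 80 in 0.5% Na-CMC. […] Maximum observed concentrations are reported; plasma clearance and half-life come from PK analysis.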
# Sequence of Cannabinoid receptor 1 (P21554 whole entry): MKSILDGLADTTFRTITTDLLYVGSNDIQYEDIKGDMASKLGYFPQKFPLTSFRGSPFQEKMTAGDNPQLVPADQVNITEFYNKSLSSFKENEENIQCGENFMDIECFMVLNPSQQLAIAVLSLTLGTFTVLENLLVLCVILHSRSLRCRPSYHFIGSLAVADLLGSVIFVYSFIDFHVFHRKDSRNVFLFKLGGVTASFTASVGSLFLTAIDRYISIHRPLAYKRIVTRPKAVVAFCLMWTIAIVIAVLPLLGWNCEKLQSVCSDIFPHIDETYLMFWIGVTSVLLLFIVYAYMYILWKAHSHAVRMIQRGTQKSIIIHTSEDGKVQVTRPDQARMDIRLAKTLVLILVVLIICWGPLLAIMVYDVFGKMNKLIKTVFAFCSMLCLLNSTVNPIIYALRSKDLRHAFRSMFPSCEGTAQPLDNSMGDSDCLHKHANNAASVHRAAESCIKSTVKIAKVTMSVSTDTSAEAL
# Sequence of Cannabinoid receptor 2 (P34972 whole entry): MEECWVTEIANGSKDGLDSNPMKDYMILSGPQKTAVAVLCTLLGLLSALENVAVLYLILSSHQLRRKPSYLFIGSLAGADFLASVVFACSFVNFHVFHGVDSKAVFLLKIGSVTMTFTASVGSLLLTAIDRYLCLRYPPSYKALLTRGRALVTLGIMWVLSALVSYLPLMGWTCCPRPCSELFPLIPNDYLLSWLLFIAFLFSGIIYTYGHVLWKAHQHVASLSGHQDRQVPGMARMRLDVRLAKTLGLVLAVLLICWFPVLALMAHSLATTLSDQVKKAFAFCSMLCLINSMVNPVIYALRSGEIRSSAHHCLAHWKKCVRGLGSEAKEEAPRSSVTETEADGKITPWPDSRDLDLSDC
Structure (SMILES),Ki [1] [nM],Ki [2] [nM],Ratio Ki [3],half-life [4] [h],Cmax [5] [ng/mL]
O=C(NC1CCN(c2ncnc3c2nc(-c2ccccc2Cl)n3-c2ccc(Cl)cc2)CC1)NC1(C(F)(F)F)CCCC1,6.3,> 10000,–,–,–
O=C(NC1CCCCC1)NC1CCN(c2ncnc3c2nc(-c2ccccc2Cl)n3-c2ccc(Cl)cc2)CC1,1.4,4600,–,–,–
O=C(NCC1CCC(F)(F)CC1)NC1CCN(c2ncnc3c2nc(-c2ccccc2Cl)n3-c2ccc(Cl)cc2)CC1,26,> 10000,–,–,–
CC(C)CN(C)C(=O)NC1CCN(c2ncnc3c2nc(-c2ccccc2Cl)n3-c2ccc(Cl)cc2)CC1,–,600,–,–,–
O=C(NC1CCN(c2ncnc3c2nc(-c2ccccc2Cl)n3-c2ccc(Cl)cc2)CC1)N1CCCCC1,1.2,400,330,–,–
O=C(NCC1CCCCC1)NC1CCN(c2ncnc3c2nc(-c2ccccc2Cl)n3-c2ccc(C(F)(F)F)nc2)CC1,730,–,–,–,–
O=C(NCC1CCCC1)NC1CCN(c2ncnc3c2nc(-c2ccccc2Cl)n3-c2ccc(Cl)cc2)CC1,–,3200,–,–,–
CC1(NC(=O)NC2CCCCC2)CCN(c2ncnc3c2nc(-c2ccccc2Cl)n3-c2ccc(Cl)cc2)CC1,13,> 10000,–,–,–
CCCN(CC(F)(F)F)C(=O)NC1CCN(c2ncnc3c2nc(-c2ccccc2Cl)n3-c2ccc(Cl)cc2)CC1,1.1,2800,2500,–,–
CC1(NC(=O)Nc2ccc(F)cc2F)CCN(c2ncnc3c2nc(-c2ccccc2Cl)n3-c2ccc(Cl)cc2)CC1,6,> 10000,–,–,–
O=C(Nc1ccc(F)cc1F)NC1CCN(c2ncnc3c2nc(-c2ccccc2Cl)n3-c2ccc(Cl)cc2)CC1,–,–,–,12,1230
O=C(NCc1ccccc1F)NC1CCN(c2ncnc3c2nc(-c2ccccc2Cl)n3-c2ccc(Cl)cc2)CC1,–,220,–,–,–
CC1(NC(=O)NC2CCN(c3ncnc4c3nc(-c3ccccc3Cl)n4-c3ccc(Cl)cc3)CC2)CCC(F)(F)CC1,5,7500,–,–,–
CC1(NC(=O)Nc2ccc(OC(F)F)nc2)CCN(c2ncnc3c2nc(-c2ccccc2Cl)n3-c2ccc(Cl)cc2)CC1,81,> 10000,–,–,–
CC1(NC(=O)NC2CCC(F)(F)CC2)CCN(c2ncnc3c2nc(-c2ccccc2Cl)n3-c2ccc(Cl)cc2)CC1,17,> 10000,–,–,–
CCCN(C)C(=O)NC1CCN(c2ncnc3c2nc(-c2ccccc2Cl)n3-c2ccc(Cl)cc2)CC1,–,630,–,–,–
COCCN(C)C(=O)NC1CCN(c2ncnc3c2nc(-c2ccccc2Cl)n3-c2ccc(Cl)cc2)CC1,–,2300,–,–,–
CC1(NC(=O)Nc2ccccc2F)CCN(c2ncnc3c2nc(-c2ccccc2Cl)n3-c2ccc(Cl)cc2)CC1,4,> 10000,–,–,–
CC1(NS(=O)(=O)NC2CCCCC2)CCN(c2ncnc3c2nc(-c2ccccc2Cl)n3-c2ccc(Cl)cc2)CC1,9,740,82,–,–
CC1(NC(=O)NCc2ccccc2F)CCN(c2ncnc3c2nc(-c2ccccc2Cl)n3-c2ccc(Cl)cc2)CC1,15,1100,73,–,–
O=C(NCC1CCCCC1)NC1CCN(c2ncnc3c2nc(-c2ccccc2Cl)n3-c2ccc(Cl)cc2)CC1,0.9,7600,–,–,–
O=C(NC1CCCC1)NC1CCN(c2ncnc3c2nc(-c2ccccc2Cl)n3-c2ccc(Cl)cc2)CC1,–,> 10000,–,–,–
